ChEMBL document CHEMBL3351549, “Discovery of a Potent and Selective BCL-XL Inhibitor with in Vivo Activity” (ACS Med Chem Lett, 2014)
The source made the active and inactive calls. The calls are words filed in the database; no cut-off is given here.

Columns and labels:
[1] = Cytotoxicity against BCL-XL-dependent human NCI-H146 cells in presence of 10% human serum
[2] = target: Apoptosis regulator Bcl-2 (Homo sapiens, UniProt P10415); assay: Inhibition of BCL-2 (unknown origin) incubated for 1 hr by TR-FRET assay
[3] = Cytotoxicity against BCL-XL-dependent human NCI-H146 cells in presence of 10% human serum incubated for 48 hrs by Cell titerGlo reagent based assay; assay type: functional; conditions: NCI-H146, 48 h
[4] = target: T1, Bcl-2-like protein 1 (Homo sapiens, UniProt Q07817); assay: Inhibition of BCL-XL (unknown origin) incubated for 1 hr in presence of 1% human serum by TR-FRET assay
[5] = target: T1, Bcl-2-like protein 1; assay: Inhibition of BCL-XL (unknown origin) incubated for 1 hr by TR-FRET assay
[6] = tested on: Mus musculus; assay: Reduction in platelets count in SCID-Beige mouse at 5 mg/kg, ip after 6 hrs; assay type: functional, organism-based; parameters: dose 5 mg/kg
Procedure, shortened: (§1)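 Nontumor-bearing female SCID-Beige mice received a single IP dose of 5 mg/kg in the 5% DMSO/10% EtOH/20% Cremophor ELP/65% DSW vehicle. Blood was taken by retro-orbital bleed at regular intervals after dosing and platelets were counted.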

[7] = tested on: Mus musculus; assay: Reduction in platelets count in SCID-Beige mouse at 5 mg/kg, ip after 72 hrs; assay type: functional, organism-based; parameters: dose 5 mg/kg; procedure, shortened: as §1
[8] = Tmax in SCID-Beige mouse at 5 mg/kg, ip; assay type: ADME, organism-based; parameters: dose 5 mg/kg, route intraperitoneal; conditions: in vivo
Procedure, shortened: (§2)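 Nontumor-bearing SCID-Beige mice got a single IP dose of 5 mg/kg. Vehicle was 5% DMSO, 10% EtOH, 20% Cremophor ELP and 65% DSW. Pharmacokinetic parameters were taken from plasma exposure after the single dose.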

[9] = AUC in SCID-Beige mouse at 5 mg/kg, ip; assay type: ADME, organism-based; parameters: dose 5 mg/kg, route intraperitoneal; conditions: plasma; procedure, shortened: as §2
[10] = Cmax in SCID-Beige mouse at 5 mg/kg, ip; assay type: ADME, organism-based; parameters: dose 5 mg/kg, route intraperitoneal; conditions: in vivo; procedure, shortened: as §2
[11] = target: T2, Bcl-2-like protein 2 (Homo sapiens, UniProt Q92843); assay: Binding affinity to BCL-W (unknown origin)
T2 sequence (Q92843 whole entry): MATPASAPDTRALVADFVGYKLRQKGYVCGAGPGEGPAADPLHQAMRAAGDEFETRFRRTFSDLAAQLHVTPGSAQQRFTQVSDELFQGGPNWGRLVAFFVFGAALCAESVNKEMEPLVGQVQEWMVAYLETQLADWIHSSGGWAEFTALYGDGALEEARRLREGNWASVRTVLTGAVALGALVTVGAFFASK

[12] = target: Induced myeloid leukemia cell differentiation protein Mcl-1 (Homo sapiens, UniProt Q07820); assay: Binding affinity to MCL1 (unknown origin)
[13] = Antitumor activity against BCL-XL-dependent human NCI-H146 cells xenografted in SCID-Beige mouse assessed as tumor growth inhibition at 5 mg/kg, ip for 14 days; assay type: functional; conditions: route intraperitoneal
Procedure, shortened: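 Female SCID-Beige mice carried subcutaneous NCI-H146 xenografts and were dosed at 5 mg/kg IP QD ×14, or with an equal volume of vehicle (5% DMSO/10% EtOH/20% Cremophor ELP/65% DSW). There were 5 mice per time point. Tumor volume was calculated as W²·L·0.5 from perpendicular diameters and tracked over time. Treated and untreated groups were compared by Student's t test (p < 0.05).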

[14] = Drug concentration in SCID-Beige mouse at 5 mg/kg, ip after 12 hrs; assay type: ADME, organism-based; parameters: dose 5 mg/kg, route intraperitoneal; conditions: in vivo, read-out: Drug uptake; procedure, shortened: as §2
[15] = target: T1, Bcl-2-like protein 1; assay: Binding affinity to BCL-XL (unknown origin)

Sequence of Apoptosis regulator Bcl-2 (P10415 whole entry): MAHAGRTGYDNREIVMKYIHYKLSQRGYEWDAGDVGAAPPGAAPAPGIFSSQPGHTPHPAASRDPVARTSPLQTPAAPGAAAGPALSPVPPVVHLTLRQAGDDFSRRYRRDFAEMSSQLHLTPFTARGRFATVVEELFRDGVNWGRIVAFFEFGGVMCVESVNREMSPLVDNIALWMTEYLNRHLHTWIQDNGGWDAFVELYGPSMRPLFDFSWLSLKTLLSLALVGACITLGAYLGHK
T1 sequence (Q07817 whole entry): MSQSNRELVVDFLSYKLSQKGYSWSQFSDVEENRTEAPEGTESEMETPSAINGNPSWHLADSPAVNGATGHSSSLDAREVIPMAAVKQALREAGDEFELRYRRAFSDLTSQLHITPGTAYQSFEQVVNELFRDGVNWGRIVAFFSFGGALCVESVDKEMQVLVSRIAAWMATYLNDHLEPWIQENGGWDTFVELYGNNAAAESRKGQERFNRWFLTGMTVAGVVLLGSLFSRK
Sequence of Induced myeloid leukemia cell differentiation protein Mcl-1 (Q07820 whole entry): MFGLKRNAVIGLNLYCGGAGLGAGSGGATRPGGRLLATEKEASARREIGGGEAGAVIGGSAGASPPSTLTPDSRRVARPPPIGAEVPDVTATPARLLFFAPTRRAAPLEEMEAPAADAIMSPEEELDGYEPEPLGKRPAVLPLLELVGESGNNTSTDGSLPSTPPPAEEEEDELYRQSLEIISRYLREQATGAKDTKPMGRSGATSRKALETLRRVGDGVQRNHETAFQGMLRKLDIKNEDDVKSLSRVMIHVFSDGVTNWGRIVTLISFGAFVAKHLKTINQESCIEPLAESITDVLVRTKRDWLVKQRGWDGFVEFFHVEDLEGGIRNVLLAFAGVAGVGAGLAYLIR

| Structure (SMILES) | Ki [2] [µM] | Ki [4] [pM] | Ki [5] [pM] | EC50 [3] [µM] | other results |
| --- | --- | --- | --- | --- | --- |
| NCc1ccc(OCCCc2sc(-c3ccc4c(c3)/C(=N/Nc3nc5ccccc5s3)CCC4)nc2C(=O)O)cc1 | – | – | – | – | EC50 [1]: 0.55 µM |
| O=C(Nc1nc2ccccc2s1)c1cccc2c1CN(c1nc(C(=O)O)c(CCOc3ccc(-n4ncc5cncnc54)cc3)s1)CC2 [A-1107969] | 0.09 | 320000 | 12400 | – | – |
| CN(C)CCCNc1ncnc2c1cnn2-c1ccc(OCCCc2sc(N3CCc4cccc(C(=O)Nc5nc6ccccc6s5)c4C3)nc2C(=O)O)cc1 | 0.24 | – | < 10 | – | – |
| O=C(Nc1nc2ccccc2s1)c1cccc2c1CN(c1nc(C(=O)O)c(CCCOc3cccc(-n4ncc5cncnc54)c3)s1)CC2 | 0.22 | 10400 | 340 | – | – |
| CN(C)CC#Cc1ccc(OCCCc2sc(N3CCc4cccc(C(=O)Nc5nc6ccccc6s5)c4C3)nc2C(=O)O)cc1F | 0.088 | 1120 | 10 | 0.051 | – |
| O=C(Nc1nc2ccccc2s1)c1cccc2c1CN(c1nc(C(=O)O)c(CCCCOc3ccc(-n4ncc5cncnc54)cc3)s1)CC2 | – | 55400 | – | – | – |
| O=C(Nc1nc2ccccc2s1)c1cccc2c1CN(c1nc(C(=O)O)c(CCOc3cccc(-n4ncc5cncnc54)c3)s1)CC2 | 0.1 | 41100 | 2220 | – | – |
| c1ccc(-n2ncc3cncnc32)cc1 | – | – | – | – | Kd [15]: 4000 µM |

Further molecules by falling Ki [4], results first:

| Ki [2] [µM] | Ki [4] [pM] | Ki [5] [pM] | Structure (SMILES) | EC50 [3] [µM] | other results |
| --- | --- | --- | --- | --- | --- |
| 0.15 | 990 | < 10 | O=C(Nc1nc2ccccc2s1)c1cccc2c1CN(c1nc(C(=O)O)c(CCCOc3ccc(-n4cccn4)cc3)s1)CC2 | – | – |
| 0.28 | 410 | – | CN(C)CC#Cc1ccc(OCCCc2sc(N3CCc4cccc(C(=O)Nc5nc6ccccc6s5)c4C3)nc2C(=O)O)c(Cl)c1 | 0.18 | – |
| 0.17 | 380 | 42 | O=C(Nc1nc2ccccc2s1)c1cccc2c1CN(c1nc(C(=O)O)c(CCCOc3ccc(-n4ncc5cncnc54)cc3)s1)CC2 | – | – |
| 0.09 | 330 | 30 | CN(C)CC#Cc1cc(F)c(OCCCc2sc(N3CCc4cccc(C(=O)Nc5nc6ccccc6s5)c4C3)nc2C(=O)O)cc1F | 0.126 | – |
| – | 280 | 20 | CN(C)CC#Cc1ccc(OCCCc2sc(N3CCc4cccc(C(=O)Nc5nc6ccccc6s5)c4C3)nc2C(=O)O)cc1 | 0.6 | – |
| 0.08 | 100 | < 10 | CN(C)CC#Cc1ccc(OCCCc2sc(N3CCc4cccc(C(=O)Nc5nc6ccccc6s5)c4C3)nc2C(=O)O)c(F)c1 [A-1155463] | 0.065 | inhibition [6]: Active; inhibition [7]: inactive; Tmax [8]: 2 h; AUC [9]: 9.19 µM·h; Cmax [10]: 1800 nM; Ki [11]: 0.019 µM; Ki [12]: > 0.44 µM; Imax [13]: 44%; concentration at 12 h [14]: 180 nM |
| – | 30 | < 10 | CN1CCN(CCCNc2ncnc3c2cnn3-c2ccc(OCCCc3sc(N4CCc5cccc(C(=O)Nc6nc7ccccc7s6)c5C4)nc3C(=O)O)cc2)CC1 | – | – |
